Experimental data from ChEMBL document CHEMBL1126156, “Multivariate analysis by the minimum spanning tree method of the structural determinants of diphenylethylenes and triphenylacrylonitriles implicated in estrogen receptor binding, protein kinase C activity, and MCF7 cell proliferation” (J Med Chem, 1992).

How the values were obtained:
BT-20 [1] = assay: (§1) Cytotoxic effect on ER-negative BT20 cell proliferation; format: functional; conditions: Homo sapiens
Method in brief: (§2)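 ER-negative BT20 cells, no E2, test compound at 3–10 μM for 6 days. DNA read as percent of untreated control. IC30 is the concentration inhibiting growth by 30%; percent inhibition taken at 10⁻⁵ M. Means of two experiments, triplicate wells.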

MCF7S [2] = assay: Agonist activity against MCF-7 cell proliferation; format: functional, cell-based; conditions: Homo sapiens
Method in brief: (§3)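 MCF-7 cells grown in phenol red-free medium with 5% dextran-coated charcoal-treated serum, tested 10 pM to 1 μM. DNA content read after growth. Agonism expressed relative to the maximum response with E2 (=100%), whatever the concentration. EC50 (50% of maximum response) taken from two separate experiments.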

[3] = molecular target: T1, Protein kinase C, PKC; classical (Rattus norvegicus) (UniProt P05696+P68403+P63319); assay: The percent stimulation or inhibition of protein kinase C III activity was determined for phosphatidylserine (PS) and diolein(PS+DO) in the presence of [Ca2+]; format: protein assay; parameters: concentration or dose not given beside the values; conditions: values are per cent of control
Method in brief: (§4)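 Type III (α) PKC purified from rat brain soluble fraction, assayed with calf thymus H1 histone, 0.1 mM Ca2+, 5 mM magnesium acetate, 10 μM [32P]ATP, 2 μg/mL phosphatidylserine plus 0.2 μg/mL diolein. Compounds mostly at 10⁻⁴ M; activity expressed as percent of control.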

[4] = molecular target: T1, Protein kinase C, PKC; classical (Rattus norvegicus); assay: Percent stimulation or inhibition of protein kinase C III activity for phosphatidylserine (PS) in the presence of [Ca2+].; format: protein assay; parameters: concentration or dose not given beside the values; conditions: values are per cent of control
Method in brief: (§5)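 Purified type III (α) PKC from rat brain soluble fraction. Substrate calf thymus H1 histone with 0.1 mM Ca2+, 5 mM magnesium acetate, 10 μM [32P]ATP and 2 μg/mL phosphatidylserine, no diolein. Most compounds at 10⁻⁴ M, given as percent of control activity.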

Rattus norvegicus = species: Rattus norvegicus; assay: Percent stimulation or inhibition of protein kinase C III activity for protamine sulfate in the presence of EGTA.; parameters: concentration or dose not given beside the values; conditions: values are per cent of control
Method in brief: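 Rat brain type III (α) PKC, purified, with protamine sulfate as substrate and 0.5 mM EGTA in place of Ca2+, phosphatidylserine and diolein; 5 mM magnesium acetate, 10 μM [32P]ATP. Most compounds at 10⁻⁴ M; percent of control activity.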

MCF7S [5] = assay: Cytostatic activity against MCF-7 cell proliferation.; format: functional, Homo sapiens; parameters: concentration or dose not given beside the values
Method in brief: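 MCF-7 cells in phenol red-free charcoal-treated medium given 10⁻⁶ M E2 plus test compound (3–10 μM), 6 days of growth. DNA expressed as percent of E2-treated cells. IC30 is the concentration giving 30% inhibition. Percent inhibition taken at 10⁻⁵ M, or at 10⁻⁶ M in a second series. Means of two experiments.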

MCF7S [6] = assay: Agonistic activity in MCF-7 cell proliferation.; format: functional, Homo sapiens; method in brief: as §3
[7] = molecular target: Estrogen receptor (Bos taurus) (UniProt Q9XSB5+P49884); assay: Relative binding affinity for calf uterus estrogen receptor after 2 hr at 0 degree C; format: protein assay
Method in brief: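 Calf uterus cytosol ER incubated 2 h at 0 °C with [6,7-3H]-17β-estradiol and competitor. RBA given relative to estradiol (=100%), mean of at least four determinations.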

BT-20 [8] = assay: as §1; format: functional, Homo sapiens; parameters: concentration or dose not given beside the values; method in brief: as §2
MCF7S [9] = assay: Antagonist activity against MCF-7 cell proliferation; format: functional, Homo sapiens
Method in brief: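 Phenol red-free MCF-7 cultures with 5% dextran-coated charcoal-treated serum, stimulated by 0.1 nM E2. Proliferation read as DNA content after 8 days relative to E2 alone. Percent antagonism is the inhibition at 10⁻⁶ M test compound versus 10⁻¹⁰ M E2. IC50 (50% of maximum response) from two separate experiments.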

[10] = molecular target: T1, Protein kinase C, PKC; classical (Rattus norvegicus); assay: (§6) Percent stimulation or inhibition of protein kinase C with [Ca2+] for phosphatidylserine and diolein(PS+DO); format: protein assay; parameters: concentration or dose not given beside the values; conditions: values are per cent of control; method in brief: as §4
[11] = molecular target: T1, Protein kinase C, PKC; classical (Rattus norvegicus); assay: Percent stimulation or inhibition of protein kinase C with [Ca2+] for phosphatidylserine (PS); format: protein assay; method in brief: as §5
[12] = molecular target: T1, Protein kinase C, PKC; classical (Rattus norvegicus); assay: as §6; format: protein assay; conditions: values are per cent of control; method in brief: as §4

| SMILES | IC30 (BT-20 [1]) | EC50 (MCF7S [2]) | residual activity [3] | residual activity [4] | residual activity (Rattus norvegicus) | Inhibition (MCF7S [5]) | Agonism (MCF7S [6]) | RBA [7] | Inhibition (BT-20 [8]) | Antagonism (MCF7S [9]) | residual activity [10] | residual activity [11] | residual activity [12] | residual activity ([11]; values are per cent of control) |
| --- | --- | --- | --- | --- | --- | --- | --- | --- | --- | --- | --- | --- | --- | --- |
| NCC(=C(c1ccc(O)cc1)c1ccc(O)cc1)c1ccccc1 | 20 µM | 0.00014 µM | 53% | 78% | 20% | 19% | 76% | 9.7% | 24% | 20% | – | – | – | – |
| CCN(CC)CCOc1ccc(C(C#N)=C(c2ccccc2)c2ccccc2)cc1 | – | – | 20% | 43% | 96% | 53% | 71% | – | – | – | – | – | – | – |
| N#C/C(=C(\c1ccccc1)c1ccc(O)cc1)c1ccc(O)cc1 | – | – | 91% | 97% | 68% | 30% | 100% | – | – | – | – | – | – | – |
| N#CC(=C(c1ccccc1)c1ccccc1)c1ccccc1 | – | – | 106% | 126% | 106% | 16% | 68% | – | – | – | – | – | – | – |
| Cc1ccc(/C(=C(/C#N)c2ccccc2)c2ccc(O)cc2)cc1 | – | – | 95% | 107% | 77% | 38% | 55% | – | – | – | – | – | – | – |
| COc1ccc(/C(=C(/C#N)c2ccccc2)c2ccc(O)cc2)cc1 | – | – | – | 100% | – | 13% | 25% | – | – | – | 100% | 100% | – | – |
| CCN(CC)CCOc1ccc(C(=C(C#N)c2ccccc2)c2ccc(OCCN(CC)CC)cc2)cc1 | – | – | 10% | 20% | 101% | 94% | 62% | – | – | – | – | – | – | – |
| Cc1ccc(/C(=C(\C#N)c2ccccc2)c2ccc(O)cc2)cc1 | – | – | – | – | – | 60% | 53% | – | – | – | 87% | – | 87% | 119% |
| N#C/C(=C(\c1ccccc1)c1ccc(O)cc1)c1ccccc1 | – | – | – | 107% | 90% | 30% | 99% | – | – | – | 87% | – | – | – |
| N#C/C(=C(/c1ccccc1)c1ccc(O)cc1)c1ccccc1 | – | – | 104% | 96% | 94% | 12% | 94% | – | – | – | – | – | – | – |
| CN(C)Cc1cc(C(=C(C#N)c2ccccc2)c2ccc(O)c(CN(C)C)c2)ccc1O | – | – | – | – | – | 36% | 31% | – | – | – | – | – | – | 26% |
| N#C/C(=C(/c1ccccc1)c1ccc(O)cc1)c1ccc(O)cc1 | – | – | 87% | 94% | 86% | 17% | 98% | – | – | – | – | – | – | – |
| CCC(=C(c1ccc(O)cc1)c1ccc(OCCN(C)C)cc1)c1ccccc1 | – | – | 2% | 27% | 94% | 81% | 10% | – | – | – | – | – | – | – |
| CC(C)C=C(c1ccc(O)cc1)c1ccc(O)cc1 | 8.4 µM | 0.018 µM | 70% | – | 95% | 22% | 65% | 58% | 40% | 5% | – | – | – | – |
| CC(C)Oc1ccc(/C(=C(\C#N)c2ccccc2)c2ccc(O)cc2)cc1 | – | – | 101% | 138% | 86% | 61% | 33% | – | – | – | – | – | – | – |
| CCN(CC)CCOc1ccc(/C(=C(/C#N)c2ccccc2)c2ccc(O)cc2)cc1 | – | – | – | 20% | – | 77% | 16% | – | – | – | 2% | 20% | – | – |
| CC(C)Oc1ccc(/C(=C(/C#N)c2ccccc2)c2ccc(O)cc2)cc1 | – | – | – | – | – | 57% | 22% | – | – | – | 94% | 170% | – | – |
